Values after ≈ are worked out from the molar mass of the structure shown. Bridge positions count the residues as written; N and C are the ends. Square brackets hold non-standard residues; d marks the D form. Peptide text beside a SMILES is read from it. * marks the point of attachment. Phe(4-NH2) = Nc1ccc(C[C@H](N)C(=O)O)cc1; hSer = N[C@@H](CCO)C(=O)O; Octanoyl = CCCCCCCC(=O)*; Dab = NCC[C@H](N)C(=O)O
What was measured:
[1] = Cytotoxicity against human HepG2 cells after 24 hrs by resazurin assay; type: cell-based; settings: HepG2 cells
Escherichia coli = assay: Antibacterial activity against Escherichia coli ATCC 25922 after 18 hrs by 2 fold serial dilution method; type: functional; settings: ATCC 25922, 18 h
How it was run: (§1)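 Overnight cultures in nutrient or Mueller Hinton broth at 37 °C with shaking, diluted 50-fold into fresh MHB and grown 1.5–3 h to mid-log. Inoculum 5×10^5 CFU/mL in 2-fold serial dilutions, final range 32 to 0.015 μg/mL. MIC read visually after 18 h at 37 °C as the lowest concentration with no visible growth.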

Klebsiella pneumoniae [2] = assay: Antibacterial activity against clinical isolate carbapenem and polymyxin resistant Klebsiella pneumoniae Koprana 100650661:1 after 18 hrs by 2 fold serial dilution method; type: functional; settings: Koprana 100650661:1, 18 h
How it was run: (§2)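 Polymyxin-resistant clinical isolates were grown overnight at 37 °C in NB or MHB with shaking, diluted 50-fold in MHB and grown 1.5–3 h to mid-log phase. The inoculum was 5×10^5 CFU/mL. Compounds were 2-fold broth serial dilutions, final 32 to 0.015 μg/mL; the polymyxin controls ran 128–0.06 μg/mL. The MIC was the lowest concentration with no visible growth after 18 h at 37 °C.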

Staphylococcus aureus = assay: microbe, parasite or virus in culture; settings: ATCC 25923, 18 h
Acinetobacter baumannii [3] = assay: Antibacterial activity against Acinetobacter baumannii ATCC 19606 after 18 hrs by 2 fold serial dilution method; type: functional; settings: ATCC 19606, 18 h; how it was run: as §1
Klebsiella pneumoniae [4] = assay: Antibacterial activity against multidrug resistant Klebsiella pneumoniae ATCC 700603 after 18 hrs by 2 fold serial dilution method; type: functional; settings: Klebsiella pneumoniae, 700603, 18 h
How it was run: (§3)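 Overnight cultures at 37 °C in nutrient or Mueller Hinton broth with shaking were diluted 50-fold in MHB and grown 1.5–3 h to mid-log phase. The inoculum was 5×10^5 CFU/mL in MHB. Compounds were 2-fold serially diluted, final 32 to 0.015 μg/mL. After 18 h at 37 °C, the MIC was read visually as the lowest concentration with no visible growth.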

Klebsiella pneumoniae [5] = assay: Antibacterial activity against Klebsiella pneumoniae ATCC 13883 after 18 hrs by 2 fold serial dilution method; type: functional; settings: ATCC 13883, 18 h; how it was run: as §1
Acinetobacter baumannii [6] = assay: Antibacterial activity against clinical isolate carbapenem and polymyxin resistant Acinetobacter baumannii Ptyela 100734512:2 after 18 hrs by 2 fold serial dilution method; type: functional; settings: Ptyela 100734512:2, 18 h; how it was run: as §2
Klebsiella pneumoniae [7] = assay: Antibacterial activity against clinical isolate carbapenem and polymyxin resistant Klebsiella pneumoniae 138-16357-20362 after 18 hrs by 2 fold serial dilution method; type: functional; settings: 138-16357-20362, 18 h; how it was run: as §2
Pseudomonas aeruginosa [8] = assay: Antibacterial activity against Pseudomonas aeruginosa ATCC 27853 after 18 hrs by 2 fold serial dilution method; type: functional; settings: ATCC 27853, 18 h; how it was run: as §1
Pseudomonas aeruginosa [9] = assay: Antibacterial activity against clinical isolate polymyxin resistant Pseudomonas aeruginosa PA9704 after 18 hrs by 2 fold serial dilution method; type: functional; settings: PA9704, 18 h; how it was run: as §2
Klebsiella pneumoniae [10] = assay: Antibacterial activity against Klebsiella pneumoniae ATCC BAA-2146 expressing NDM-1 after 18 hrs by 2 fold serial dilution method; type: functional; settings: ATCC BAA-2146, 18 h; how it was run: as §3
Pseudomonas aeruginosa [11] = assay: Antibacterial activity against clinical isolate polymyxin resistant Pseudomonas aeruginosa FADDI-PA070 after 18 hrs by 2 fold serial dilution method; type: functional; settings: FADDI-PA070, 18 h; how it was run: as §2

Q: What does the source list for CCCCCCCC(=O)N[C@@H](CCN)C(=O)N[C@H](C(=O)N[C@@H](CCN)C(=O)N[C@H]1CCNC(=O)[C@H]([C@@H](C)O)NC(=O)[C@H](CCN)NC(=O)[C@H](CCNC(=O)[C@@H](N)CCC(=O)O)NC(=O)[C@H](CC(C)C)NC(=O)[C@@H](Cc2ccccc2)NC(=O)[C@H](CCN)NC1=O)[C@@H](C)O (Octanoyl-[Dab]T[Dab][Dab][Dab][dF]L[Dab](Glu)[Dab]T; lactam 4-C)?
A: CC50 at 24 h [1]: > 300 µM; MIC (Escherichia coli): 1 µg/mL (≈ 0.758 µM); MIC (Klebsiella pneumoniae [2]): > 32 µg/mL; MIC (Staphylococcus aureus): > 32 µg/mL; MIC (Acinetobacter baumannii [3]): 4 µg/mL (≈ 3.03 µM); MIC (Klebsiella pneumoniae [4]): 4 µg/mL (≈ 3.03 µM); MIC (Klebsiella pneumoniae [5]): 8 µg/mL (≈ 6.07 µM); MIC (Acinetobacter baumannii [6]): > 32 µg/mL; MIC (Klebsiella pneumoniae [7]): > 32 µg/mL; MIC (Pseudomonas aeruginosa [8]): 8 µg/mL (≈ 6.07 µM); MIC (Pseudomonas aeruginosa [9]): > 32 µg/mL; MIC (Klebsiella pneumoniae [10]): 4 µg/mL (≈ 3.03 µM); MIC (Pseudomonas aeruginosa [11]): > 32 µg/mL

Q: Which CC50 at 24 h [1] does the source give for CCCCCCCC(=O)N[C@@H](CCN)C(=O)N[C@H](C(=O)N[C@@H](CCN)C(=O)N[C@H]1CCNC(=O)[C@H]([C@@H](C)O)NC(=O)[C@H](CCCNC(=N)N)NC(=O)[C@H](CCN)NC(=O)[C@H](CC(C)C)NC(=O)[C@@H](Cc2ccccc2)NC(=O)[C@H](CCN)NC1=O)[C@@H](C)O (Octanoyl-[Dab]T[Dab][Dab][Dab][dF]L[Dab]RT; lactam 4-C) here?
A: Its CC50 at 24 h is > 300 µM.

Q: What about the MIC (Escherichia coli) of the same molecule?
A: Its MIC is 16 µg/mL (≈ 12.8 µM).

Q: And the MIC (Klebsiella pneumoniae [2])?
A: The MIC was > 32 µg/mL.

Q: What about the MIC (Staphylococcus aureus) of the same molecule?
A: The MIC was > 32 µg/mL.

Q: And the MIC (Acinetobacter baumannii [3])?
A: The MIC was 32 µg/mL (≈ 25.7 µM).

Q: What about the MIC (Klebsiella pneumoniae [4]) of the same molecule?
A: Its MIC is 8 µg/mL (≈ 6.42 µM).

Q: What about the MIC (Klebsiella pneumoniae [5]) of the same molecule?
A: Its MIC is > 32 µg/mL.

Q: What about the MIC (Acinetobacter baumannii [6]) of the same molecule?
A: The MIC was > 32 µg/mL.

Q: And the MIC (Klebsiella pneumoniae [7])?
A: The MIC was > 32 µg/mL.

Q: And the MIC (Pseudomonas aeruginosa [8])?
A: Its MIC is 1 µg/mL (≈ 0.803 µM).

Q: What about the MIC (Pseudomonas aeruginosa [9]) of the same molecule?
A: Its MIC is > 32 µg/mL.

Q: And the MIC (Klebsiella pneumoniae [10])?
A: The MIC was 4 µg/mL (≈ 3.21 µM).

Q: And the MIC (Pseudomonas aeruginosa [11])?
A: The MIC was > 32 µg/mL.

Q: With CCCCCCCC(=O)N[C@@H](CCN)C(=O)N[C@H](C(=O)N[C@@H](CCN)C(=O)N[C@H]1CCNC(=O)[C@H]([C@@H](C)O)NC(=O)[C@H](CCNC(=O)[C@@H](N)CCC(=O)O)NC(=O)[C@H](CCN)NC(=O)[C@H](CC(C)C)NC(=O)[C@@H](Cc2ccccc2)NC(=O)[C@H](CCN)NC1=O)[C@@H](C)O (Octanoyl-[Dab]T[Dab][Dab][Dab][dF]L[Dab][Dab](Glu)T; lactam 4-C) as the molecule, how does the CC50 at 24 h [1] read?
A: Its CC50 at 24 h is > 300 µM.

Q: What about the MIC (Escherichia coli) of the same molecule?
A: The MIC was 4 µg/mL (≈ 3.03 µM).

Q: What about the MIC (Klebsiella pneumoniae [2]) of the same molecule?
A: Its MIC is > 32 µg/mL.

Q: What about the MIC (Staphylococcus aureus) of the same molecule?
A: The MIC was > 32 µg/mL.

Q: What about the MIC (Acinetobacter baumannii [3]) of the same molecule?
A: The MIC was 16 µg/mL (≈ 12.1 µM).

Q: What about the MIC (Klebsiella pneumoniae [4]) of the same molecule?
A: Its MIC is 4 µg/mL (≈ 3.03 µM).

Q: And the MIC (Klebsiella pneumoniae [5])?
A: The MIC was 16 µg/mL (≈ 12.1 µM).

Q: And the MIC (Acinetobacter baumannii [6])?
A: The MIC was > 32 µg/mL.

Q: And the MIC (Klebsiella pneumoniae [7])?
A: The MIC was > 32 µg/mL.

Q: What about the MIC (Pseudomonas aeruginosa [8]) of the same molecule?
A: The MIC was 8 µg/mL (≈ 6.07 µM).

Q: What about the MIC (Pseudomonas aeruginosa [9]) of the same molecule?
A: Its MIC is > 32 µg/mL.

Q: What about the MIC (Klebsiella pneumoniae [10]) of the same molecule?
A: The MIC was 4 µg/mL (≈ 3.03 µM).

Q: And the MIC (Pseudomonas aeruginosa [11])?
A: Its MIC is > 32 µg/mL.

Q: Which CC50 at 24 h [1] does the source give for CCCCCCCC(=O)N[C@@H](CCN)C(=O)N[C@H](C(=O)N[C@@H](CCN)C(=O)N[C@H]1CCNC(=O)[C@H]([C@@H](C)O)NC(=O)[C@H](Cc2ccc(N)cc2)NC(=O)[C@H](CCN)NC(=O)[C@H](CC(C)C)NC(=O)[C@@H](Cc2ccccc2)NC(=O)[C@H](CCN)NC1=O)[C@@H](C)O (Octanoyl-[Dab]T[Dab][Dab][Dab][dF]L[Dab][Phe(4-NH2)]T; lactam 4-C) here?
A: The CC50 at 24 h was > 300 µM.

Q: And the MIC (Escherichia coli)?
A: The MIC was 16 µg/mL (≈ 12.8 µM).

Q: And the MIC (Klebsiella pneumoniae [2])?
A: Its MIC is > 32 µg/mL.

Q: And the MIC (Staphylococcus aureus)?
A: Its MIC is > 32 µg/mL.

Q: What about the MIC (Acinetobacter baumannii [3]) of the same molecule?
A: The MIC was > 32 µg/mL.

Q: What about the MIC (Klebsiella pneumoniae [4]) of the same molecule?
A: Its MIC is 16 µg/mL (≈ 12.8 µM).

Q: What about the MIC (Klebsiella pneumoniae [5]) of the same molecule?
A: Its MIC is > 32 µg/mL.

Q: And the MIC (Acinetobacter baumannii [6])?
A: Its MIC is > 32 µg/mL.

Q: What about the MIC (Klebsiella pneumoniae [7]) of the same molecule?
A: The MIC was > 32 µg/mL.

Q: And the MIC (Pseudomonas aeruginosa [8])?
A: Its MIC is 32 µg/mL (≈ 25.6 µM).

Q: What about the MIC (Pseudomonas aeruginosa [9]) of the same molecule?
A: The MIC was > 32 µg/mL.

Q: What about the MIC (Klebsiella pneumoniae [10]) of the same molecule?
A: The MIC was 16 µg/mL (≈ 12.8 µM).

Q: What about the MIC (Pseudomonas aeruginosa [11]) of the same molecule?
A: Its MIC is > 32 µg/mL.

Q: What does the source list for CCCCCCCC(=O)N[C@@H](CCN)C(=O)N[C@H](C(=O)N[C@@H](CCN)C(=O)N[C@H]1CCNC(=O)[C@H]([C@@H](C)O)NC(=O)[C@H](CCN)NC(=O)[C@H](CCO)NC(=O)[C@H](CC(C)C)NC(=O)[C@@H](Cc2ccccc2)NC(=O)[C@H](CCN)NC1=O)[C@@H](C)O (Octanoyl-[Dab]T[Dab][Dab][Dab][dF]L[hSer][Dab]T; lactam 4-C)?
A: CC50 at 24 h [1]: > 300 µM; MIC (Escherichia coli): 1 µg/mL (≈ 0.84 µM); MIC (Klebsiella pneumoniae [2]): > 32 µg/mL; MIC (Staphylococcus aureus): > 32 µg/mL; MIC (Acinetobacter baumannii [3]): 8 µg/mL (≈ 6.72 µM); MIC (Klebsiella pneumoniae [4]): 2 µg/mL (≈ 1.68 µM); MIC (Klebsiella pneumoniae [5]): > 32 µg/mL; MIC (Acinetobacter baumannii [6]): > 32 µg/mL; MIC (Klebsiella pneumoniae [7]): > 32 µg/mL; MIC (Pseudomonas aeruginosa [8]): 4 µg/mL (≈ 3.36 µM); MIC (Pseudomonas aeruginosa [9]): > 32 µg/mL; MIC (Klebsiella pneumoniae [10]): 2 µg/mL (≈ 1.68 µM); MIC (Pseudomonas aeruginosa [11]): > 32 µg/mL

Reference: ChEMBL document CHEMBL3774373, “Activity and Predicted Nephrotoxicity of Synthetic Antibiotics Based on Polymyxin B” (J Med Chem, 2016)
